{"source": "paper PMC5766731", "about": "(Clinical Pharmacokinetics, 2017)", "key": {"[1]": {"experiment": "Part I urinary recovery of ZYAN1", "type": "in vivo, human", "settings": "for Amount recovered [mean ± SD] / Percentage recovered [mean ± SD]: urine, part I", "summary_of_the_method": "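Urine collected pre-dose and over 0–12, 12–24, 24–36 and 36–48 h: after the single dose (10–300 mg, part I) or after each alternate-day dose on Days 1, 3 and 5 (part II). Total volume recorded; 5 mL aliquots stored at –80 ± 10 °C. Acetonitrile precipitation and LC-MS/MS with analog internal standard, urine calibration 2–5000 ng/mL, LLOQ 2 ng/mL. Amount and percentage of dose recovered calculated.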"}, "PHD enzyme": {"biological_target": "PHD enzyme", "settings": "read-out: concentration of drug producing 50% inhibition [IC50]; HepG2 cells, HIF stabilization; cited from earlier work"}, "cytochrome P450 (CYP)": {"test_system": "cytochrome P450 (CYP)", "settings": "cited from earlier work"}, "Part I safety assessment": {"experiment": "Part I safety assessment", "type": "in vivo, human", "summary_of_the_method": "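Safety monitored under ICH-GCP in each part (single 10–300 mg; alternate-day 100–300 mg; 150 mg fasted/fed crossover). Assessments: adverse events coded with MedDRA version 18.0, clinical examinations, frequent vital signs, 12-lead ECGs, clinical laboratory tests, and continuous ECG for 24 h post-dose in parts I and II. Post-dose vs baseline compared by paired two-sided t test, α = 0.05.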"}}, "data": [{"smiles": "O=C(O)CNC(=O)c1c(O)c2ccccc2n(OCC2CC2)c1=O", "note": "[ZYAN1]", "values": [{"measurement": "urinary excretion of intact ZYAN1, average", "setting": "[1]; healthy subjects", "value": 36, "unit": "%"}, {"measurement": "Amount recovered [mean ± SD]", "setting": "[1]; single oral dose 10 mg", "value": "3.63 ± 1.02", "unit": "mg"}, {"measurement": "Percentage recovered [mean ± SD]", "setting": "[1]; single oral dose 10 mg", "value": "36.270 ± 10.245", "unit": "%"}, {"measurement": "Amount recovered [mean ± SD]", "setting": "[1]; single oral dose 25 mg", "value": "9.45 ± 1.76", "unit": "mg"}, {"measurement": "Percentage recovered [mean ± SD]", "setting": "[1]; single oral dose 25 mg", "value": "37.798 ± 7.059", "unit": "%"}, {"measurement": "Amount recovered [mean ± SD]", "setting": "[1]; single oral dose 50 mg", "value": "18.99 ± 3.36", "unit": "mg"}, {"measurement": "Percentage recovered [mean ± SD]", "setting": "[1]; single oral dose 50 mg", "value": "37.995 ± 6.718", "unit": "%"}, {"measurement": "Amount recovered [mean ± SD]", "setting": "[1]; single oral dose 100 mg", "value": "41.13 ± 12.06", "unit": "mg"}, {"measurement": "Percentage recovered [mean ± SD]", "setting": "[1]; single oral dose 100 mg", "value": "41.130 ± 12.064", "unit": "%"}, {"measurement": "Amount recovered [mean ± SD]", "setting": "[1]; single oral dose 150 mg", "value": "56.23 ± 17.26", "unit": "mg"}, {"measurement": "Percentage recovered [mean ± SD]", "setting": "[1]; single oral dose 150 mg", "value": "37.485 ± 11.508", "unit": "%"}, {"measurement": "Amount recovered [mean ± SD]", "setting": "[1]; single oral dose 200 mg", "value": "62.83 ± 18.11", "unit": "mg"}, {"measurement": "Percentage recovered [mean ± SD]", "setting": "[1]; single oral dose 200 mg", "value": "31.417 ± 9.056", "unit": "%"}, {"measurement": "Amount recovered [mean ± SD]", "setting": "[1]; single oral dose 300 mg", "value": "82.66 ± 39.25", "unit": "mg"}, {"measurement": "Percentage recovered [mean ± SD]", "setting": "[1]; single oral dose 300 mg", "value": "27.555 ± 13.083", "unit": "%"}, {"measurement": "IC50", "setting": "PHD enzyme", "value": 11.2, "unit": "µM"}, {"measurement": "potential for cytochrome P450 (CYP)-mediated drug–drug interactions", "setting": "cytochrome P450 (CYP)", "value": "minimal potential"}, {"measurement": "Adverse events (Test)", "setting": "Part I safety assessment; SAD 25 mg panel", "value": "Rhinorrhea, right lower wisdom tooth pain, sore throat"}, {"measurement": "Adverse events (Test)", "setting": "Part I safety assessment; SAD 50 mg panel", "value": "Dizziness, headache, chest pain, Diarrhea, upper respiratory tract infection"}, {"measurement": "Adverse events (Test)", "setting": "Part I safety assessment; SAD 100 mg panel", "value": "Dizziness, headache, lethargy, nausea, throat irritation, increase in AST, hyperkalemia"}, {"measurement": "Adverse events (Test)", "setting": "Part I safety assessment; SAD 200 mg panel", "value": "Back pain"}, {"measurement": "drug-related serious adverse events", "setting": "Part I safety assessment; all study parts", "value": "No drug-related serious adverse events were reported"}, {"measurement": "severity of AEs possibly related to study treatment", "setting": "Part I safety assessment; part I", "value": "grade 1"}, {"measurement": "subjects with AEs possibly related to study treatment", "setting": "Part I safety assessment; part I, nine AEs in six subjects, placebo 21%", "value": 14, "unit": "%"}, {"measurement": "tolerability", "setting": "Part I safety assessment; single and multiple oral ascending doses", "value": "well-tolerated"}]}]}
